This note sets out measurements from ChEMBL document CHEMBL5252545, “Elucidation of antimicrobial activity and mechanism of action by N-substituted carbazole derivatives” (Bioorg Med Chem Lett, 2017).

Active and inactive are the calls of the source. The calls are words filed in the database; no cut-off is given here.

As usually defined, the pKa is the negative logarithm of the acid dissociation constant. Lower therefore signals a stronger acid or weaker base.

The target of data set [1] is T1, Plasma membrane ATPase 1 (Saccharomyces cerevisiae (strain ATCC 204508 / S288c) (Baker's yeast)) (UniProt P05030).
T1 sequence (whole entry): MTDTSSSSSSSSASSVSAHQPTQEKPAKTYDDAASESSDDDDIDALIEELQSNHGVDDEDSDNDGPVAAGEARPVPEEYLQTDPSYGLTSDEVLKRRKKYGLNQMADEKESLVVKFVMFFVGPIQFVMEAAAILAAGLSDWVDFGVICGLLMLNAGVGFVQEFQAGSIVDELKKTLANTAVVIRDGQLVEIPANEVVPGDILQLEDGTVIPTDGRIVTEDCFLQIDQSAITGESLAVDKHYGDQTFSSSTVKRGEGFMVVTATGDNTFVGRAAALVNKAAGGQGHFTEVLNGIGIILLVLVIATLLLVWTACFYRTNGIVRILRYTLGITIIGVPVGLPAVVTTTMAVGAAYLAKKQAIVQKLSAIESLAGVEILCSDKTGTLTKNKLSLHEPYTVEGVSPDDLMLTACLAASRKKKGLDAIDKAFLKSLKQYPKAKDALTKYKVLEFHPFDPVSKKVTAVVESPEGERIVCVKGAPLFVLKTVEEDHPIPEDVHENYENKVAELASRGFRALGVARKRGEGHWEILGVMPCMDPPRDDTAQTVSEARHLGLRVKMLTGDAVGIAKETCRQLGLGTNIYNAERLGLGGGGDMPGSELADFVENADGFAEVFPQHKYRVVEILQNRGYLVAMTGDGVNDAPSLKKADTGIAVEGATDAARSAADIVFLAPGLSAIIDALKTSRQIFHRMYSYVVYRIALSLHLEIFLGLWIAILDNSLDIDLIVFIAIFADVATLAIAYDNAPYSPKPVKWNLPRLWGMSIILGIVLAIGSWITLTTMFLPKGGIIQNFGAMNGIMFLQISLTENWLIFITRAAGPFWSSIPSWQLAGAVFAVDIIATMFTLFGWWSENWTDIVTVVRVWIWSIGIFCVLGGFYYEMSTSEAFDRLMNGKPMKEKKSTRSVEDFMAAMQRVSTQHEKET
The data set is described as follows: Inhibition of Saccharomyces cerevisiae H+ ATPase pma1 isoform assessed as reduction in ATP hydrolysis rate at 100 uM measured upto 150 sec by measuring […] ATPase activity by spectrophotometry method. A digest of the protocol: (§1)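 S. cerevisiae plasma membranes containing H⁺-ATPase added to start the reaction in pH 7 buffer with 5 mM ATP. Compound added at the indicated times, final DMSO 1.1%. Initial ATP hydrolysis rate read spectrophotometrically by NADH-coupled assay with phosphoenolpyruvate regenerating ATP.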

Data set [2] can be described thus: Dissociation constant, pKa of the compound. It is filed as physicochemical.
Data set [3] has as its target T1, Plasma membrane ATPase 1 (Saccharomyces cerevisiae (strain ATCC 204508 / S288c) (Baker's yeast)). The data set is described as follows: Inhibition of Saccharomyces cerevisiae H+ ATPase pma1 isoform assessed as reduction in ATP hydrolysis rate at 50 uM measured upto 150 sec by measuring […] ATPase activity by spectrophotometry method. A digest of the protocol:
as §1

The target is the same in data set [4]. The data set is described as follows: Inhibition of Saccharomyces cerevisiae H+ ATPase pma1 isoform assessed as reduction in ATP hydrolysis rate at 10 uM measured upto 150 sec by measuring […] ATPase activity by spectrophotometry method. In outline:
as §1

In another data set the test system is Candida albicans. Nature of the data set: Fungicidal activity against Candida albicans SC5314 assessed as cell death at 5 to 10 uM measured upto 24 hrs by time-kill assay. To be noted: dose 5-10 µM. It counts as functional, organism-based. A digest of the protocol:
(§2)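 Time-kill assay: C. albicans or C. glabrata cells at 1×10^5 CFU/ml incubated with compound at 5 or 10 μM. DMSO final concentration 1%. Viability followed over time.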

The subject of the next data set is Nakaseomyces glabratus. The data set is described as follows: Fungicidal against wild type Candida glabrata ATCC 90030 assessed as cell death at 5 to 10 uM measured upto 24 hrs by time-kill assay. It counts as functional, organism-based. To be noted: dose 5-10 µM. A digest of the protocol:
as §2

Turning to `OC(Cn1ccnc1)Cn1c2ccc(Cl)cc2c2cc(Cl)ccc21` (stereo not given), the inhibition result in data set [1] was “Active”. In addition, the pKa in data set [2] was 7.1.

With `OC(Cn1cncn1)Cn1c2ccc(Cl)cc2c2cc(Cl)ccc21` (stereo not given), the pKa in data set [2] was determined as 2.7.

As to `OC(CN1CCOCC1)Cn1c2ccc(Cl)cc2c2cc(Cl)ccc21` (stereo not given), in data set [3], the inhibition result was “Active”. Moreover, the pKa in data set [2] was 6.6.

Turning to `CN1CCN(CC(O)Cn2c3ccc(Cl)cc3c3cc(Cl)ccc32)CC1` (stereo not given), in data set [2], the pKa is 7.6.

On to `CCC(C)NCC(O)Cn1c2ccc(Cl)cc2c2cc(Cl)ccc21` (stereo not given), for which the inhibition entry in data set [4] is “Active”. For the same molecule, the pKa in data set [2] came to 9.2. For the same molecule, the outcome in the data set with Candida albicans and in the data set on Nakaseomyces glabratus was Active.
